Source: PubChem
UPR CHOP act: activators of apoptotic CHOP UPR arm, primary screen, cell-based, CHO-CHOP luciferase reporter, luminescence, uHTS; UPR activation; percent of tunicamycin response over DMSO baseline; activation, % at 10 µM; hit rate 0.34% among 330,000; AID 449763, 2010;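 active means at 10 µM dose, activation of 40% or more, normalized to positive control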;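 further: 100% = tunicamycin at 10 µg/mL and 0% = DMSO alone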
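Assay system: CHO-CHOP cells, stable luciferase reporter of PERK-eIF2a-CHOP signalling / Buffer or medium: F12 plus 10% serum / Compound dosing: one dose, 10 µM in 0.5% DMSO / Times: 6 h compound treatment, 37 °C / Technique: luciferase luminescence / Read-out: % reporter activation, DMSO baseline versus tunicamycin full activation / Benchmarks: tunicamycin and DMSO controls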
PfM18AAP inh: PfM18AAP inhibitors, malaria aminopeptidase, primary screen, biochemical, QFRET, recombinant enzyme; AID 1822, 2009; H-Glu-NHMec fluorogenic cleavage; M18 aspartyl aminopeptidase (Plasmodium falciparum 3D7); hit rate 1.2% among 290,000; inhibition, % at 7.35 µM;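 active means inhibition above the campaign mean inhibition over all tested compounds plus 3 SD, cut at about 28% in these data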;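 further: 0% = plate median of test compound wells and 100% = 2 mM ZnCl2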
CHOP inh: inhibitors of CHOP promoter induction, primary screen, cell-based, unfolded protein response, luciferase reporter | CHO-K1 CHOP-promoter luciferase, tunicamycin-induced, 15-18 h | inhibition, % at 10 µM | AID 2732, 2010 | hit rate 3.8% among 220,000;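 active means compounds that reduced the stress-induced luciferase reporter signal by more than about 70% of percent inhibition, limit read from the data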;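 further: 0% = tunicamycin plus vehicle and 100% = wells without tunicamycin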
NS3 helicase inh: inhibitors of HCV NS3 helicase, primary screen, biochemical, Cy5 molecular beacon fluorescence. hit rate 0.56% among 290,000. inhibition, % at 10.9 µM. Hepatitis C virus NS3 helicase. AID 1800, 2009. NS3 helicase DNA unwinding;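 active means inhibition above the mean of all tested compounds plus 3 SD, set per campaign, cut at about 35% in these data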;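 further: 0% = DMSO wells and 100% = thioflavine S control wells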
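Assay system: hepatitis C virus NS3 helicase domain fragment enzyme. Also added: annealed dual-labelled DNA beacon duplex, ATP-started. Timing: 1 h reaction at 25 °C, ATP-initiated. Technique: Cy5 fluorescence at 0 and 60 min, beacon hairpin quenching. Evaluation: % inhibition of unwinding. Replication: one well per compound.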
p97 inhibitor: inhibitors of human p97 ATPase, primary screen, biochemical; inhibition, % at 8 µM; recombinant p97 ATPase, Kinase-Glo ATP luminescence, 3 h; hit rate 0.42% among 220,000; AID 1481, 2009; Transitional endoplasmic reticulum ATPase (Homo sapiens), P55072; in the data active means inhibition above about 15%;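 further: 0% = DMSO vehicle and 100% = wells lacking enzyme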
Target sequence (P55072 whole entry, looked up): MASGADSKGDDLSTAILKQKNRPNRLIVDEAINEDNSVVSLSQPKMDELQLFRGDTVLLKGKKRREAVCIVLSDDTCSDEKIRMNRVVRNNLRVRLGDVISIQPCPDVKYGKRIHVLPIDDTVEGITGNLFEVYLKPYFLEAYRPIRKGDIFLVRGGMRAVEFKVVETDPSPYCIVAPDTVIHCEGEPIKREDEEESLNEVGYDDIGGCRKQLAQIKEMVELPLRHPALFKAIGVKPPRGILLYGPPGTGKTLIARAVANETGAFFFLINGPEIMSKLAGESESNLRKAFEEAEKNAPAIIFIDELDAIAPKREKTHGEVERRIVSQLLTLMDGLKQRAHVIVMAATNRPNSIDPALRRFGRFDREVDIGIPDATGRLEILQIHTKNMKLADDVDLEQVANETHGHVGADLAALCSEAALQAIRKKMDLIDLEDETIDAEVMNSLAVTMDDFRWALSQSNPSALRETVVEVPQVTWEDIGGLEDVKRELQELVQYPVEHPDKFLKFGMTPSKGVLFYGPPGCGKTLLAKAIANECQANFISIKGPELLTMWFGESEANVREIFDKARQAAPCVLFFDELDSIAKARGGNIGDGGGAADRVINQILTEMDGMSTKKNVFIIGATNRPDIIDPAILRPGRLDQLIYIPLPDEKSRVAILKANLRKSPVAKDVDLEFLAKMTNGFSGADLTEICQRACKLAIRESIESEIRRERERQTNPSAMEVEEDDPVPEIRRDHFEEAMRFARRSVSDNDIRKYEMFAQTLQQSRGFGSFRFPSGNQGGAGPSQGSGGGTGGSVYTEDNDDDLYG
UPR XBP1 act: activators of adaptive XBP1 UPR arm, primary screen, cell-based, CHO-XBP1 luciferase reporter, luminescence, uHTS; AID 463104, 2010; activation, % at 20 µM; IRE1-XBP1 UPR activation; percent of tunicamycin response, DMSO as zero; hit rate 0.33% among 330,000;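 active means versus positive control, 20 µM dose yields 30% or more activation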;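 further: 100% = tunicamycin at 10 µg/mL and 0% = DMSO only wells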
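Assay system: IRE1-XBP1 luciferase reporter CHO line. Input: 1000 cells/well. Buffer or medium: F12 with 10% serum. Doses: 20 µM, 1% DMSO. Times: overnight seeding at 37 °C, 6 h compound treatment at 37 °C. Technique: Steady-Glo luciferase glow luminescence, 10 min after reagent addition.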
* hit, by the source's call; x = not tested or not shown. In the library only some 4.5% were active in any assay of this set; here they are far more common.

SMILES | UPR CHOP act | PfM18AAP inh | CHOP inh | NS3 helicase inh | p97 inhibitor | UPR XBP1 act
O=C(Cc1ccccc1F)Nc1nc(-c2cccnc2)cs1 | 3 | -3 | 81* | -8 | 3 | 1
Cc1ccc(OCC(=O)OC(C)C(=O)NC2CCCCC2C)cc1C (configuration not stated) | -2 | x | x | x | x | -1
Cc1ccc(NC(=O)c2sc3ccccc3c2Cl)nc1 | -3 | 6 | 94* | -4 | 3 | -8
CC(C)=CCC/C(C)=C/Cc1c(O)ccc(C(=O)/C=C/c2ccc(O)cc2)c1O | 0 | -5 | 86* | -3 | 3 | 5
COc1cc(SC)ccc1C(=O)N1CCN(c2ccccc2)CC1 | -1 | -10 | 24 | 8 | -4 | -2
Cc1ccc(S(=O)(=O)NC(CC(=O)n2nc(C)cc2C)c2ccccc2)cc1 (configuration not stated) | 1 | -3 | 80* | -3 | -7 | 1
S=c1[nH]nc(-c2ccncc2)n1/N=C/C=C/c1ccccc1 | 1 | 27 | 21 | 6 | -4 | -3
N/C(Cn1cncn1)=N\NC(=O)c1ccc(Cl)cc1Cl | 0 | 10 | 2 | -1 | 2 | -1
c1ccc2c(c1)-c1cccc3c1c-2cc1ccccc13 | 3 | x | x | x | x | 2
CC(C)CN(CC(C)C)c1nnc(NC(=O)Cn2c(=O)oc3ccccc32)s1 | 0 | -9 | 79* | -7 | -1 | 2
CC(C)(C)c1ncc(S(=O)(=O)c2ccc(C(F)(F)F)cn2)c(N)n1 | 1 | -2 | -3 | 16 | 6 | -2
O=C(NCCc1c[nH]c2ccccc12)C(=O)NCC(c1ccco1)N1CCN(c2ccccc2F)CC1 (configuration not stated) | 3 | -13 | 24 | 4 | -1 | 2
CS(=O)(=O)N(CC(=O)Nc1ccccc1Sc1ccccc1)c1ccc(F)cc1 | -1 | -10 | 24 | -15 | -3 | -2
CC1OC(Oc2c(-c3cc(O)c(O)c(O)c3)oc3cc(O)cc(O)c3c2=O)C(O)C(O)C1O (configuration not stated) | 0 | 45* | -9 | 3 | -4 | -1
CCc1cccc(NC(=O)COC(=O)/C=C/c2cccs2)c1 | 0 | x | x | x | x | -1
COCCN(CCOC)S(=O)(=O)c1ccc(C(=O)Nc2sc3c(c2C(N)=O)CCCCC3)cc1 | 6 | -1 | 82* | -2 | 3 | 19
CCc1ccc(Nc2nnc(SCC(=O)NCCN3C(=O)CSC3=O)s2)cc1 | 5 | -3 | 7 | 2 | -1 | 2
C=C1C(=O)[C@@]23[C@H](O)C[C@@H]4C(C)(C)CC[C@H](O)[C@]4(C)[C@@H]2C[C@H](O)[C@@H]1[C@H]3O | 17 | -19 | -35 | -4 | 5 | -5
Nc1nc(-c2cccnc2)nn1C(=O)c1ccccc1Cl | x | -4 | 9 | 4 | 2 | x
O=C(N/N=C/c1cc([N+](=O)[O-])ccc1O)c1ccc(COc2ccc3c(c2)CCC3)o1 | 21 | 4 | x | -17 | x | 33*
CCOc1ccc(OCCCN(C)C)cc1 | 1 | -2 | 12 | -4 | 0 | 2
CNC(=S)NNC(=O)c1cccn(Cc2cccc(C(F)(F)F)c2)c1=O | 0 | 17 | x | 3 | x | 0
COCCSc1ccccc1C(=O)N1CCN(Cc2ccccc2)CC1 | 1 | -4 | 11 | 10 | -2 | 0
Cc1ccccc1CCN(C(=O)Cn1nnc2ccccc21)C(C(=O)NCC1CCCO1)c1nc2ccccc2n1C (configuration not stated) | 0 | 0 | 82* | 8 | -1 | 1
C=CCC(C(=O)NC(C)c1ccccc1)C(=O)NC(C)c1ccccc1 (configuration not stated) | 1 | -1 | x | 5 | x | -4
Cc1cc(Br)ccc1NC(=O)CN(C)C(=O)c1ccc2ccccc2n1 | 0 | x | x | x | x | 0
Cc1nn(CC(C)C)c(Cl)c1C(=O)N(C)CC(=O)Nc1c(Cl)cccc1Cl | 0 | -14 | x | -7 | x | 1
COc1ccc2cc(Br)ccc2c1CC(=O)NCCCN1CCOCC1 | -1 | x | x | x | x | -1
